Experimental data published in ChEMBL document CHEMBL1275598, “In vitro activity of ceftaroline against community-associated methicillin-resistant, vancomycin-intermediate, vancomycin-resistant, and daptomycin-nonsusceptible Staphylococcus aureus isolates” (2010).
≈ marks a conversion by molar mass, not a printed value.

What was measured:
Type in all cases: functional
[1] = tested on: Staphylococcus aureus; assay: Antimicrobial activity against vancomycin resistant Staphylococcus aureus VRS-5 expressing SCCmec type 2 element by microdilution method
Method in brief: (§1)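 Broth microdilution per CLSI in cation-adjusted Mueller-Hinton broth. Antibiotic powders were reconstituted per CLSI. The MIC was read visually as the lowest drug concentration with no visible growth. S. aureus ATCC 29213 and E. faecalis ATCC 29212 served as control strains. VISA and VRSA isolates came from the NARSA program.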

[2] = tested on: Staphylococcus aureus; assay: Antimicrobial activity against vancomycin-intermediate Staphylococcus aureus assessed as resistant isolates by microdilution method
Method in brief: (§2)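 CLSI broth microdilution MICs in cation-adjusted Mueller-Hinton broth, read visually as the lowest concentration with no visible growth. Percent of isolates classed susceptible or resistant was assigned using CLSI breakpoints.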

[3] = tested on: Staphylococcus aureus; assay: Antimicrobial activity against daptomycin-nonsusceptible Staphylococcus aureus assessed as susceptible isolates by microdilution method
Method in brief: (§3)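 MICs by CLSI broth microdilution in cation-adjusted Mueller-Hinton broth, read visually as the lowest concentration with no visible growth. Percentages of susceptible or resistant isolates assigned using CLSI breakpoints. Isolates: CA-MRSA (n = 92, positive within 48 h of admission) and DNSSA (n = 7, blood).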

[4] = tested on: Staphylococcus aureus; assay: Antimicrobial activity against vancomycin-resistant Staphylococcus aureus assessed as susceptible isolates by microdilution method; method in brief: as §2
[5] = tested on: Staphylococcus aureus; assay: Antimicrobial activity against vancomycin resistant Staphylococcus aureus VRS-6 expressing SCCmec type 2 element by microdilution method; method in brief: as §1
[6] = tested on: Staphylococcus aureus; assay: Antimicrobial activity against vancomycin resistant Staphylococcus aureus VRS-8 expressing SCCmec element by microdilution method; method in brief: as §1
[7] = tested on: Staphylococcus aureus; assay: Antimicrobial activity against vancomycin resistant Staphylococcus aureus VRS-3 expressing SCCmec type 4 element by microdilution method; method in brief: as §1
[8] = tested on: Staphylococcus aureus; assay: Antimicrobial activity against community-acquired methicillin-resistant Staphylococcus aureus by microdilution method
Method in brief: (§4)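 MIC by broth microdilution in cation-adjusted Mueller-Hinton broth, following CLSI guidelines; antibiotic powders reconstituted per CLSI. Read visually as the lowest drug concentration well with no visible growth. S. aureus ATCC 29213 and E. faecalis ATCC 29212 served as control strains. CA-MRSA: hospital patients culture-positive within 48 h of admission. DNSSA: patient blood isolates. VISA: obtained from the NARSA program.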

[9] = tested on: Staphylococcus aureus; assay: Antimicrobial activity against vancomycin intermediate Staphylococcus aureus NRS-3 expressing SCCmec type 2 element by microdilution method; method in brief: as §4
[10] = tested on: Staphylococcus aureus; assay: Antimicrobial activity against vancomycin-intermediate Staphylococcus aureus assessed as susceptible isolates by microdilution method
Method in brief: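 CLSI broth microdilution in cation-adjusted Mueller-Hinton broth. MIC is the lowest concentration well with no visible growth, read by eye. Isolates were classed susceptible from CLSI breakpoints. S. aureus ATCC 29213 and E. faecalis ATCC 29212 were used as MIC control strains.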

[11] = tested on: Staphylococcus aureus; assay: Antimicrobial activity against vancomycin-intermediate Staphylococcus aureus by microdilution method; method in brief: as §1
[12] = tested on: Staphylococcus aureus; assay: Bactericidal activity against daptomycin-nonsusceptible Staphylococcus aureus assessed as antibiotic concentration that reduced the number of viable cells by =>99.9% by colony count method
Method in brief: (§5)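 MBC per CLSI guidelines. It was taken as the antibiotic concentration giving ≥99.9% reduction in viable cells, based on colony counts from the growth control well and rejection values from Pearson's tables.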

[13] = tested on: Staphylococcus aureus; assay: Antimicrobial activity against vancomycin intermediate Staphylococcus aureus NRS-118 expressing SCCmec type 1 element by microdilution method; method in brief: as §4
[14] = tested on: Staphylococcus aureus; assay: Antimicrobial activity against vancomycin intermediate Staphylococcus aureus NRS-17 expressing SCCmec type 2 element by microdilution method; method in brief: as §4
[15] = tested on: Staphylococcus aureus; assay: Antimicrobial activity against vancomycin intermediate Staphylococcus aureus NRS-402 expressing SCCmec type 2 element by microdilution method; method in brief: as §4
[16] = tested on: Staphylococcus aureus; assay: Antimicrobial activity against vancomycin resistant Staphylococcus aureus VRS-1 expressing SCCmec type 2 element by microdilution method; method in brief: as §1
[17] = tested on: Staphylococcus aureus; assay: Antimicrobial activity against vancomycin resistant Staphylococcus aureus VRS-9 expressing SCCmec type 2 element by microdilution method; method in brief: as §1
[18] = tested on: Staphylococcus aureus; assay: Antimicrobial activity against vancomycin resistant Staphylococcus aureus VRS-4 expressing SCCmec type 4 element by microdilution method; method in brief: as §1
[19] = tested on: Staphylococcus aureus; assay: Antimicrobial activity against community-acquired methicillin-resistant Staphylococcus aureus assessed as resistant isolates by microdilution method; method in brief: as §3
[20] = tested on: Staphylococcus aureus; assay: Antimicrobial activity against vancomycin-resistant Staphylococcus aureus by microdilution method; method in brief: as §1
[21] = tested on: Staphylococcus aureus; assay: Antimicrobial activity against vancomycin-resistant Staphylococcus aureus assessed as resistant isolates by microdilution method; method in brief: as §2
[22] = tested on: Staphylococcus aureus; assay: Antimicrobial activity against vancomycin resistant Staphylococcus aureus VRS-7 expressing SCCmec element by microdilution method; method in brief: as §1
[23] = tested on: Staphylococcus aureus; assay: Antimicrobial activity against vancomycin resistant Staphylococcus aureus VRS-10 expressing SCCmec type 2 element by microdilution method; method in brief: as §1
[24] = tested on: Staphylococcus aureus; assay: Antimicrobial activity against community-acquired methicillin-resistant Staphylococcus aureus assessed as susceptible isolates by microdilution method; method in brief: as §3
[25] = tested on: Staphylococcus aureus; assay: Antimicrobial activity against daptomycin-nonsusceptible Staphylococcus aureus by microdilution method; conditions: Staphylococcus aureus; method in brief: as §4
[26] = tested on: Staphylococcus aureus; assay: Antimicrobial activity against vancomycin intermediate Staphylococcus aureus NRS-404 expressing SCCmec type 2 element by microdilution method; method in brief: as §4
[27] = tested on: Staphylococcus aureus; assay: Antimicrobial activity against vancomycin resistant Staphylococcus aureus VRS-2 expressing SCCmec type 2 element by microdilution method; method in brief: as §1
[28] = tested on: Staphylococcus aureus; assay: Bactericidal activity against vancomycin-intermediate Staphylococcus aureus assessed as antibiotic concentration that reduced the number of viable cells by =>99.9% by colony count method; method in brief: as §5
[29] = tested on: Staphylococcus aureus; assay: Bactericidal activity against community-acquired methicillin-resistant Staphylococcus aureus assessed as antibiotic concentration that reduced the number of viable cells by =>99.9% by colony count method
Method in brief: (§6)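 MBC per CLSI following microdilution in cation-adjusted Mueller-Hinton broth. Defined as the concentration giving ≥99.9% reduction in viable cells, judged from colony counts of the growth control well against Pearson rejection-value tables. CA-MRSA isolates were hospital patients' isolates with positive MRSA culture within 48 h of admission.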

[30] = tested on: Staphylococcus aureus; assay: Bactericidal activity against vancomycin-resistant Staphylococcus aureus assessed as antibiotic concentration that reduced the number of viable cells by =>99.9% by colony count method; method in brief: as §6
[31] = tested on: Staphylococcus aureus; assay: Antimicrobial activity against daptomycin-nonsusceptible Staphylococcus aureus assessed as resistant isolates by microdilution method; method in brief: as §3

CN[C@H](CC(C)C)C(=O)N[C@H]1C(=O)N[C@@H](CC(N)=O)C(=O)N[C@H]2C(=O)N[C@H]3C(=O)N[C@H](C(=O)N[C@H](C(=O)O)c4cc(O)cc(O)c4-c4cc3ccc4O)[C@H](O)c3ccc(c(Cl)c3)Oc3cc2cc(c3O[C@@H]2O[C@H](CO)[C@@H](O)[C@H](O)[C@H]2O[C@H]2C[C@](C)(N)[C@H](O)[C@H](C)O2)Oc2ccc(cc2Cl)[C@H]1O [VANCOMYCIN]
MIC [1]: > 64 µg/mL
Activity [2]: 0%
Activity [3]: 100%
Activity [4]: 0%
MIC [5]: > 64 µg/mL
MIC [6]: > 64 µg/mL
MIC [7]: 32 µg/mL (≈ 22.1 µM)
MIC50 [8]: 1 µg/mL (≈ 0.69 µM)
MIC90 [8]: 1 µg/mL (≈ 0.69 µM)
MIC [9]: 8 µg/mL (≈ 5.52 µM)
Activity [10]: 13%
MIC50 [11]: 4 µg/mL (≈ 2.76 µM)
MIC90 [11]: 8 µg/mL (≈ 5.52 µM)
MBC50 [12]: 2 µg/mL (≈ 1.38 µM)
MBC ([12]; Staphylococcus aureus, read-out: MBC): 2 µg/mL (≈ 1.38 µM)
MIC [13]: 8 µg/mL (≈ 5.52 µM)
MIC [14]: 8 µg/mL (≈ 5.52 µM)
MIC [15]: 8 µg/mL (≈ 5.52 µM)
MIC [16]: > 64 µg/mL
MIC [17]: > 64 µg/mL
MIC [18]: > 64 µg/mL
Activity [19]: 0%
MIC50 [20]: > 64 µg/mL
MIC90 [20]: > 64 µg/mL
Activity [21]: 100%
MIC [22]: > 64 µg/mL
MIC [23]: > 64 µg/mL
Activity [24]: 100%
MIC50 [25]: 2 µg/mL (≈ 1.38 µM)
MIC [26]: 8 µg/mL (≈ 5.52 µM)
MIC [27]: 32 µg/mL (≈ 22.1 µM)
MBC50 [28]: 4 µg/mL (≈ 2.76 µM)
MBC90 [28]: 8 µg/mL (≈ 5.52 µM)
MBC ([28]; Staphylococcus aureus): 1 µg/mL (≈ 0.69 µM)
MBC50 [29]: 1 µg/mL (≈ 0.69 µM)
MBC90 [29]: 1 µg/mL (≈ 0.69 µM)
MBC ([29]; Staphylococcus aureus): 0.5 µg/mL (≈ 0.345 µM)
MBC50 [30]: >64 µg/mL
MBC90 [30]: >64 µg/mL
MBC ([30]; Staphylococcus aureus): > 64 µg/mL
Activity [31]: 0%
